Measured values as given in ChEMBL document CHEMBL1122662, “3-Hydroxy-alpha-methyltyrosine progenitors: synthesis and evaluation of some (2-oxo-1,3-dioxol-4-yl)methyl esters” (J Med Chem, 1984).

Columns and labels:
[1] = Compound was evaluated for its bioavailability after oral administration (200 mg) to Beagle dogs; format: ADME, organism-based, Canis lupus familiaris; conditions: dog, in vivo
How it was run: (§1)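 Randomized cross-over in four male beagles fasted overnight and 6 h postdose, water ad libitum. Single oral doses equal to 200 mg methyldopa; 100 mg methyldopa iv as reference. Jugular blood through 10 h. Plasma deproteinized with HClO4, internal standard ethyldopa, analyzed by C-18 HPLC with amperometric detection. AUC by trapezoids plus terminal extrapolation. Systemic availability relative to iv by Kwan-Till, constant nonrenal clearance; mean ± SD.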

[2] = Compound was evaluated for its urinary recovery after oral administration (200 mg) to Beagle dogs; format: ADME, organism-based, Canis lupus familiaris; conditions: dog, urine, read-out: Activity
How it was run: (§2)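 Four male beagles in cross-over, single oral doses equal to 200 mg methyldopa, 100 mg iv reference. Voided urine collected through 48 h, heated with HClO4 (99 °C, 15 min) to hydrolyze conjugates, methyldopa measured by HPLC-amperometry. Urinary recovery as % dose; renal clearance as total urinary recovery divided by plasma AUC; mean ± SD.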

[3] = Compound was evaluated for its renal clearance after oral administration (200 mg) to Beagle dogs; format: ADME, organism-based, Canis lupus familiaris; conditions: dog, in vivo, read-out: Renal clearance; how it was run: as §2
Rattus norvegicus [4] = assay: Antihypertensive activity was evaluated in SH rats by measuring imax reduction in mean arterial pressure at 0.12 mM/kg dose administered perorally; equivalent to 25 mg/kg of methyldopa; format: functional, Artery; conditions: route oral
How it was run: (§3)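 Unanesthetized male Wistar-Okamoto spontaneously hypertensive rats (290-350 g, 16-24 weeks), six per group, dosed orally at 0.12, 0.24 or 0.47 mmol/kg, equal to 25, 50 or 100 mg/kg methyldopa; doses based on base weight. Arterial pressure recorded continuously by transducer, mean pressure printed every 1/2 h. Initial pressure and maximum fall recorded, mean ± SE.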

Rattus norvegicus [5] = assay: Antihypertensive activity was evaluated in SH rats by measuring max reduction in mean arterial pressure at 0.24 mM/kg dose administered perorally; equivalent to 50 mg/kg of methyldopa; format: functional, Artery; conditions: route oral; how it was run: as §3
Rattus norvegicus [6] = assay: Antihypertensive activity was evaluated in SH rats by measuring max reduction in mean arterial pressure at 0.47 mM/kg dose administered perorally; equivalent to 100 mg/kg of methyldopa; format: functional, Artery; conditions: route oral; how it was run: as §3
Rattus norvegicus [7] = assay: Antihypertensive activity was evaluated in SH rats by measuring initial mean arterial pressure at 0.12 mM/kg dose administered perorally; equivalent to 25 mg/kg of methyldopa; format: functional, Artery; conditions: route oral; how it was run: as §3
Rattus norvegicus [8] = assay: Antihypertensive activity was evaluated in SH rats by measuring initial mean arterial pressure at 0.24 mM/kg dose administered perorally; equivalent to 50 mg/kg of methyldopa; format: functional, Artery; conditions: route oral; how it was run: as §3
Rattus norvegicus [9] = assay: Antihypertensive activity was evaluated in SH rats by measuring initial mean arterial pressure at 0.47 mM/kg dose administered perorally; equivalent to 100 mg/kg of methyldopa; format: functional, Artery; conditions: route oral; how it was run: as §3
[10] = Systemic availability with respect to methyldopa was determined; format: ADME; how it was run: as §1
Rattus norvegicus [11] = assay: Antihypertensive activity was evaluated in SH rats by measuring imax reduction in mean arterial pressure at 0.24 mM/kg dose administered perorally; equivalent to 50 mg/kg of methyldopa; format: functional, Artery; conditions: route oral; how it was run: as §3
[12] = Compound was evaluated for its bioavailability after intravenous administration (100 mg) to Beagle dogs
[13] = Compound was evaluated for its renal clearance after intravenous administration (100 mg) to Beagle dogs
[14] = Compound was evaluated for its urinary recovery after intravenous administration (100 mg) to Beagle dogs

Compound	AUC [1]	dose excreted [2]	CL renal [3]	Max reduction in mean arterial pressure (Rattus norvegicus [4])	Max reduction in mean arterial pressure (Rattus norvegicus [5])	Max reduction in mean arterial pressure (Rattus norvegicus [6])	Initial mean arterial pressure (Rattus norvegicus [7])	Initial mean arterial pressure (Rattus norvegicus [8])	Initial mean arterial pressure (Rattus norvegicus [9])	Activity [10]	Max reduction in mean arterial pressure (Rattus norvegicus [11])	AUC [12]	Renal clearance [13]	Activity [14]
Cc1oc(=O)oc1COC(=O)C(C)(N)Cc1ccc(O)c(O)c1 (stereo not given)	61700 ng·h/mL	53.2%	29.2 mL/min	29 mmHg	38 mmHg	52 mmHg	180 mmHg	172 mmHg	164 mmHg	94.2%	–	–	–	–
C[C@](N)(Cc1ccc(O)c(O)c1)C(=O)O [METHYLDOPA]	58300 ng·h/mL	54.2%	31.9 mL/min	–	–	–	–	174 mmHg	–	92.1%	37 mmHg	32600 ng·h/mL	31.8 mL/min	57.7%
CC(OC(=O)C(C)(C)C)OC(=O)C(C)(N)Cc1ccc(O)c(O)c1.Cl (stereo not given)	–	–	–	23 mmHg	60 mmHg	83 mmHg	181 mmHg	181 mmHg	179 mmHg	–	–	–	–	–
CC(N)(Cc1ccc(O)c(O)c1)C(=O)OCc1oc(=O)oc1C(C)(C)C (stereo not given)	37400 ng·h/mL	31.4%	29.3 mL/min	24 mmHg	45 mmHg	93 mmHg	182 mmHg	172 mmHg	185 mmHg	55.7%	–	–	–	–
